# HSF1 activator: HSF-1 activators, primary screen, NIH3T3-HGL cells, MG132 stress, luminescence, single point; actives 1.7% (n = 300,000); NIH3T3-HGL HSF-1 luciferase reporter, 8 h; 100% = twice DMSO control signal; activation, % at 9 µM;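 active = mean replicate activation of at least 50% with a set share of replicates each reaching 50%; inconclusive = only one of those two conditions met; inactive = mean below 50% and too few replicates reaching it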;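 note: 0% = median of the neutral control wells and 100% = twice that signal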
# Calb FLC: C. albicans growth inhibition with fluconazole, primary screen, CaCi-2 strain, Alamar Blue fluorescence. growth inhibition, % (test concentration not listed). actives 0.57% (n = 300,000). C. albicans CaCi-2 + fluconazole, 48 h. AID 1979, 2009;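 active = growth inhibition above about 58% in most replicates, limit read from the data, passing the limit was not always enough; inconclusive = exactly half the replicates above a set limit; inactive = most replicates below a set limit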;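 note: all wells also contain fluconazole at 8 µg/ml as a sub-toxic cotreatment; 0% = median of DMSO wells and 100% = median of geldanamycin control wells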
# HSF1 inh: HSF1 inhibitors in luciferase reporter cells, primary screen, cell-based, NIH3T3, luminescence; NIH3T3-HGL HSE-luciferase, MG132-induced, luminescence 8 h; hits give low values; activity change, negative = inhibition, % at 7.5 µM (by protocol); AID 2098, 2009; actives 0.77% (n = 300,000);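 active = more than half of replicate wells show activity change below -50%, luminescence cut by over half; inconclusive = some wells, but at most half, below -50%; inactive = no replicate well below -50%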;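 note: luciferase reports HSF-1 transcriptional activity via heat shock element; 0% = median of DMSO wells and -100% = zero luminescence signal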
# T cruzi repl: inhibitors of intracellular T. cruzi growth, primary screen, luminescence, NIH3T3 host cells; T. cruzi beta-gal in NIH3T3, 90 h; actives 1.4% (n = 300,000); inhibition, % (test concentration not listed);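 active = mean inhibition across valid replicates above about 55%, limit read from the data; inconclusive = mean below that limit but half or more replicates reach it; inactive = mean below it, under half of replicates reach it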;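 note: signal also drops with host cell toxicity which is not excluded here; 0% = plate median of DMSO wells and 100% = zero luminescence signal; higher percent means less beta-gal luminescence so fewer parasites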
#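 Incubation – ≥90 h infection period, 3 h prior cell attachment · System – NIH/3T3 fibroblasts plus reporter T. cruzi · Doses – compound pinned at 50 nL/well, DMSO · Read-out basis – percent inhibition of parasite-derived β-gal signal · Signal – luminescent β-galactosidase signal after 60 min lysis · Also added – 5000 T. cruzi trypomastigotes/well · Medium – Low-serum DMEM with 2% FBS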
# HIF act: HIF pathway transcriptional activators, primary screen, cell-based, U2OS HRE-luciferase, luminescence. activation, % at 7.5 µM (by protocol). actives 0.32% (n = 300,000). U2OS HRE-luciferase reporter; normalized: DMSO 0%, desferrioxamine 100%. AID 1910, 2009;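 active = mean activation of at least 10% of the iron chelator positive control signal, with at least half of replicates also reaching 10%; inconclusive = mean and replicate majority disagree about reaching 10%; inactive = mean and most replicates under 10%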
# Starred values were filed as active, the others as inactive; u = inconclusive; x = no result shown. Only some compounds are listed: those with a hit (about 4.4% of all), similar ones and a draw of the others.
SMILES,HSF1 activator,Calb FLC,HSF1 inh,T cruzi repl,HIF act
C/C(=N\NC(=O)c1nnn(-c2nonc2N)c1C(C)C)c1ccncc1,-58.0,-0.1,-50.6*,2.2,-0.3
O=C(Nc1cccc(NC(=O)c2cccc(Cl)c2)c1)c1cccnc1,-11.1,10.9,-4.7,-9.4,-0.6
CC[C@@]12C(=O)N(c3cccc(F)c3)C(=O)N1[C@H](c1ccc(Cl)cc1)[C@@H]1C(=O)N(C3CCCCC3)C(=O)[C@@H]12,9.8,1.6,-2.3,-7.2,-0.5
O=C(Cn1ncc(Cl)c(Cl)c1=O)N1CCN(Cc2ccccc2)CC1,54.9*,1.3,55.1,67.4*,-8.4
O=C(Nc1ccnn1C1CCN(C(=O)c2ccc(F)cc2)CC1)C1CCOC1 (stereo not given),-1.3,3.2,-0.8,-4.0,-0.3
CCCCCCSc1nsc(NC(=O)CCC)n1,19.0,-18.1,19.9,40.8,0.3
Clc1ccc(/C=C/c2nc3ccccc3[nH]2)cc1,18.9,-3.8,-8.4,33.0,-3.5
CC1CCN(C(c2ccc(N(C)C)cc2)c2nnnn2Cc2ccccc2)CC1 (stereo not given),65.6*,-5.3,47.9,19.2,0.2
CC(C)NC(=O)CCCN1C(=O)c2ccccc2Sc2ncccc21,-3.3,12.7,-3.6,-4.9,-3.4
CSc1ccc(-c2nnn(Cc3ccc(Br)cc3)n2)cc1,41.4,-1.1,31.1,6.8,0.7
CCOc1ccc2nc(SCC(=O)Nc3ccc4[nH]c(=O)[nH]c4c3)[nH]c2c1,5.9,-0.1,1.7,3.6,-0.1
CN(C(=O)CS(=O)(=O)c1cn(CC(=O)N2CCCCC2)c2ccccc12)c1ccccc1,3.0,-1.7,4.3,-4.3,0.3
Cc1ccnc(N/N=C/c2ccccc2)n1,13.4,11.1,2.7,-9.0,0.5
CC12CCC(C(=O)NNc3ccc([N+](=O)[O-])cc3)(CC1=O)C2(C)C (stereo not given),14.0,120.7*,-3.8,3.9,-0.3
O=C(Nc1ccon1)C12CC3CC(C1)CC(n1cnc([N+](=O)[O-])n1)(C3)C2,-10.0,-8.8,-5.4,59.2*,0.3
Cc1cc(Cl)ccc1NC(=O)C1COc2ccccc2O1 (stereo not given),52.8*,0.1,12.7,0.9,-29.5
O=c1cc(-c2ccccc2)nc2cc(-c3ccc(F)cc3)[nH]n12,2.3,3.5,-6.8,-41.0,0.6
C=CCNCCOCCSc1ccc(Cl)cc1,51.7*,1.4,20.8,39.2,-0.3
CC(C)Sc1ccc([N+](=O)[O-])cc1C(=O)Nc1ccncc1,-4.7,-5.2,-5.0,6.6,-0.6
Cc1ccccc1CNC(=O)C1CCC(=O)N(C2CCCCCC2)C1 (stereo not given),-17.0,-8.3,-3.1,-5.5,0.1
COc1cc(C(=O)NCCc2ccc(F)cc2)ccc1OCC(=O)N1CCOCC1,54.4*,-17.4,26.0,21.8,-0.1
CCCCCOc1ccc(N2C(=O)CC(N(O)c3ccccc3)C2=O)cc1 (stereo not given),40.1,4.5,14.8,-0.9,0.2
CCNC(=S)N1CCN(S(=O)(=O)c2cccc(C(F)(F)F)c2)CC1,72.2*,13.2,29.7,0.7,0.1
CNC(=O)Nc1ccc(C2SCCS2)cc1,30.7,0.6,8.0,9.9,8.2
CC(C(=O)O)n1c(-c2ccn[nH]2)n[nH]c1=S (stereo not given),-3.0,4.8,-3.4,-9.4,1.1
SMILES,HSF1 activator,Calb FLC,HSF1 inh,T cruzi repl,HIF act
CCCn1c(SCC(=O)N2c3ccccc3Sc3ccccc32)nc2ccccc21,20.6,u,17.7,57.1*,-0.4
C/C=C(\C)CN1CCC(n2nccc2NC(=O)c2ccc(OC)cc2)CC1,-10.6,-2.1,-9.1,65.7*,0.3
Cc1cc(Cl)cc(C)c1OCCCCn1ccnc1,6.3,-22.3,4.2,u,-0.7
CC(=O)N(c1cccc(C(F)(F)F)c1)c1nc(/C=C/C(=O)O)cs1,-16.6,5.2,10.3,3.3,-0.1
CC(=O)c1ccc(NC(=O)c2onc(C)c2Cl)cc1,12.7,17.7,9.4,-3.3,2.0
CCOC(=O)C1(CCOc2ccccc2)CCN(Cc2cccc3c2OCO3)CC1,1.2,-16.5,-3.7,65.2*,-1.3
Cc1cc(NC(=O)c2c(F)cccc2Cl)n(-c2nc3ccccc3[nH]2)n1,-19.7,108.9*,-8.6,24.8,0.1
COc1ccc(-c2cc(C)no2)cc1S(=O)(=O)NCC(C)c1ccccc1 (stereo not given),15.7,1.2,11.1,2.4,-0.2
COc1ccc(NC(=O)CSc2ccc3c4c(cccc24)C(=O)c2ccccc2-3)cc1,58.5*,2.8,12.1,34.4,-1.2
COc1ccc2c(c1)CCC/C2=N/OC(=O)c1ccccc1OC,16.0,6.2,2.7,-1.0,0.5
CCOC(=O)C1CCN(Cc2ccc(O)c3ncccc23)CC1,12.2,111.9*,14.7,55.4*,5.1
O=C(c1ccc(-c2ccccc2)c(F)c1)C1CCCN(CCCn2cccn2)C1 (stereo not given),-19.7,0.1,-3.6,44.9,0.0
CC(=O)c1cc(C#N)c(N2CCCC2)nc1C,-5.3,92.8*,-4.9,10.8,0.1
O=C(NC(Cc1ccccc1)C(=O)O)/C(=C/c1ccc([N+](=O)[O-])cc1)NC(=O)c1ccccc1 (stereo not given),27.9,-0.1,-1.2,-3.1,-1.5
Cc1sc2ncnc(NC3CCN(Cc4ccccc4)CC3)c2c1C,0.6,33.9,-3.2,58.2*,0.1
Cc1c(O)ccc(/C=N/Nc2nc(-c3cccnc3)nc3ccccc23)c1O,-14.3,0.1,-4.8,55.9*,2.4
O=C(Cn1c(-c2ccccc2)c[n+]2ccsc12)c1ccccc1,23.1,-53.0,1.3,68.8*,2.6
COc1ccc(CNC(=O)C(=O)NCC2OCCN2S(=O)(=O)c2ccc(OC)c(OC)c2)cc1 (stereo not given),-4.0,-0.5,-0.6,10.1,0.0
COc1ccc(/C=C/C(=O)c2cc(Cl)ccc2O)c(OC)c1,64.4*,u,46.6,-6.5,0.4
Cc1ccc(S(=O)(=O)N(C)C)cc1NC(=O)COC(=O)/C=C/c1ccc2ccccc2n1,76.3*,9.2,52.0,1.5,2.3
COc1ccc(-c2noc(CN(C)C(=O)c3ccc4c(c3)OCO4)n2)cc1,0.4,14.4,-0.1,6.4,0.2
Cc1ccc(S(=O)(=O)Nc2ncnc3ccccc23)cc1,-2.6,-5.5,7.6,3.4,0.8
COc1ccccc1/C=C/c1ccc2cccc(O)c2n1,17.6,-7.6,-5.7,55.9*,4.1
CCOc1ccccc1N1CCN(Cc2cccc(OC)c2OC)CC1,9.7,-11.3,-0.8,-3.5,0.3
COC(=O)[C@H](CCSC)NC(=O)NC1CC1,0.0,-6.4,0.7,-8.3,-0.6

# High-throughput results: PubChem, Broad Institute
